Values after ≈ are worked out from the molar mass of the structure shown.
Legend:
Staphylococcus aureus = experiment: Antimicrobial activity against vancomycin-sensitive Staphylococcus aureus ATCC 25923 after 24 hrs by microtiter plate based antimicrobial assay; format: functional; conditions: ATCC 25923, 24 h
Procedure, shortened: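 Microtiter plate broth assay against vancomycin-sensitive S. aureus ATCC 25923. Unstable hydrazine-bearing analogues were tested within one day of freeing the hydrazine. They were used as crude deprotected material without reverse-phase HPLC purification, because purification caused decomposition.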

Enterococcus faecalis = experiment: Antimicrobial activity against vancomycin-resistant Enterococcus faecalis BM4166 after 24 hrs by microtiter plate based antimicrobial assay; format: functional
Procedure, shortened: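 VanA-type vancomycin-resistant E. faecalis BM4166, with inducible resistance that switches cell-wall precursors from D-Ala-D-Ala to D-Ala-D-Lac on glycopeptide exposure. MIC measured in a microtiter plate format. Unstable hydrazine analogues were assayed within one day of deprotection, as crude material without HPLC purification.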

Row | Compound | MIC (Staphylococcus aureus) [µg/mL] | MIC (Enterococcus faecalis) [µg/mL]
1 | CN[C@H](Cc1cccc(NC(=N)N)c1)C(=O)N[C@H]1C(=O)N[C@@H](CC(N)=O)C(=O)N[C@H]2C(=O)N[C@H]3C(=O)N[C@H](C(=O)N[C@H](C(=O)O)c4cc(O)cc(O)c4-c4cc3ccc4O)[C@H](O)c3ccc(c(Cl)c3)Oc3cc2cc(c3O)Oc2ccc(cc2Cl)[C@H]1O.O=C(O)C(F)(F)F | 10 | 320
2 | CN[C@H](Cc1cccc(NN)c1)C(=O)N[C@H]1C(=O)N[C@@H](CC(N)=O)C(=O)N[C@H]2C(=O)N[C@H]3C(=O)N[C@H](C(=O)N[C@H](C(=O)O)c4cc(O)cc(O)c4-c4cc3ccc4O)[C@H](O)c3ccc(c(Cl)c3)Oc3cc2cc(c3O)Oc2ccc(cc2Cl)[C@H]1O.O=C(O)C(F)(F)F | 10 | 320
3 | CN[C@H](Cc1cccc(N)c1)C(=O)N[C@H]1C(=O)N[C@@H](CC(N)=O)C(=O)N[C@H]2C(=O)N[C@H]3C(=O)N[C@H](C(=O)N[C@H](C(=O)O)c4cc(O)cc(O)c4-c4cc3ccc4O)[C@H](O)c3ccc(c(Cl)c3)Oc3cc2cc(c3O)Oc2ccc(cc2Cl)[C@H]1O.O=C(O)C(F)(F)F | 20 | 320
4 | CN[C@H](Cc1cccc(CN)c1)C(=O)N[C@H]1C(=O)N[C@@H](CC(N)=O)C(=O)N[C@H]2C(=O)N[C@H]3C(=O)N[C@H](C(=O)N[C@H](C(=O)O)c4cc(O)cc(O)c4-c4cc3ccc4O)[C@H](O)c3ccc(c(Cl)c3)Oc3cc2cc(c3O)Oc2ccc(cc2Cl)[C@H]1O.O=C(O)C(F)(F)F | > 10 | 640
5 | CN[C@H](COC(C)(C)C)C(=O)N[C@H]1C(=O)N[C@@H](CC(N)=O)C(=O)N[C@H]2C(=O)N[C@H]3C(=O)N[C@H](C(=O)N[C@H](C(=O)O)c4cc(O)cc(O)c4-c4cc3ccc4O)[C@H](O)c3ccc(c(Cl)c3)Oc3cc2cc(c3O)Oc2ccc(cc2Cl)[C@H]1O.O=C(O)C(F)(F)F | 20 | 320
6 | CN[C@@H](C(=O)N[C@H]1C(=O)N[C@@H](CC(N)=O)C(=O)N[C@H]2C(=O)N[C@H]3C(=O)N[C@H](C(=O)N[C@H](C(=O)O)c4cc(O)cc(O)c4-c4cc3ccc4O)[C@H](O)c3ccc(c(Cl)c3)Oc3cc2cc(c3O)Oc2ccc(cc2Cl)[C@H]1O)[C@H](C)O.O=C(O)C(F)(F)F | 40 | 800
7 | CN[C@H](CO)C(=O)N[C@H]1C(=O)N[C@@H](CC(N)=O)C(=O)N[C@H]2C(=O)N[C@H]3C(=O)N[C@H](C(=O)N[C@H](C(=O)O)c4cc(O)cc(O)c4-c4cc3ccc4O)[C@H](O)c3ccc(c(Cl)c3)Oc3cc2cc(c3O)Oc2ccc(cc2Cl)[C@H]1O.O=C(O)C(F)(F)F | 40 | 800
8 | CCNC(=O)Nc1cccc(C[C@@H](NC)C(=O)N[C@H]2C(=O)N[C@@H](CC(N)=O)C(=O)N[C@H]3C(=O)N[C@H]4C(=O)N[C@H](C(=O)N[C@H](C(=O)O)c5cc(O)cc(O)c5-c5cc4ccc5O)[C@H](O)c4ccc(c(Cl)c4)Oc4cc3cc(c4O)Oc3ccc(cc3Cl)[C@H]2O)c1.O=C(O)C(F)(F)F | 31 | 640
9 | CN[C@H](Cc1cccc(CNN)c1)C(=O)N[C@H]1C(=O)N[C@@H](CC(N)=O)C(=O)N[C@H]2C(=O)N[C@H]3C(=O)N[C@H](C(=O)N[C@H](C(=O)O)c4cc(O)cc(O)c4-c4cc3ccc4O)[C@H](O)c3ccc(c(Cl)c3)Oc3cc2cc(c3O)Oc2ccc(cc2Cl)[C@H]1O.O=C(O)C(F)(F)F | 1.25 | 170
10 | CN[C@H](CCNN)C(=O)N[C@H]1C(=O)N[C@@H](CC(N)=O)C(=O)N[C@H]2C(=O)N[C@H]3C(=O)N[C@H](C(=O)N[C@H](C(=O)O)c4cc(O)cc(O)c4-c4cc3ccc4O)[C@H](O)c3ccc(c(Cl)c3)Oc3cc2cc(c3O)Oc2ccc(cc2Cl)[C@H]1O.O=C(O)C(F)(F)F | 10 | > 400
11 | CN[C@H](CC(C)C)C(=O)N[C@H]1C(=O)N[C@@H](CC(N)=O)C(=O)N[C@H]2C(=O)N[C@H]3C(=O)N[C@H](C(=O)N[C@H](C(=O)O)c4cc(O)cc(O)c4-c4cc3ccc4O)[C@H](O)c3ccc(c(Cl)c3)Oc3cc2cc(c3O)Oc2ccc(cc2Cl)[C@H]1O [VANCOMYCIN AGLYCON] | 0.625 (≈ 0.546 µM) | 640 (≈ 559 µM)
12 | CN[C@H](CC(C)C)C(=O)N[C@H]1C(=O)N[C@@H](CC(N)=O)C(=O)N[C@H]2C(=O)N[C@H]3C(=O)N[C@H](C(=O)N[C@H](C(=O)O)c4cc(O)cc(O)c4-c4cc3ccc4O)[C@H](O)c3ccc(c(Cl)c3)Oc3cc2cc(c3O[C@@H]2O[C@H](CO)[C@@H](O)[C@H](O)[C@H]2O[C@H]2C[C@](C)(N)[C@H](O)[C@H](C)O2)Oc2ccc(cc2Cl)[C@H]1O [VANCOMYCIN] | 1.25 (≈ 0.863 µM) | 2000 (≈ 1380 µM)
